We go through 7 molecules from ChEMBL document CHEMBL1121954, “Studies on the synthesis of chemotherapeutics. 12. Synthesis and antitumor activity of N-phthalidyl-5-fluorouracil derivatives” (1982).

“And” between values parts separate entries of the source, which are not always exact repeats. Equal values may be shown once.

As usually defined, the T/C is the ratio of treated to control.

Assay [1] relates to Mus musculus. Kind of assay: In vivo antitumor activity against P-388 Leukemia cell line in female BDF1 mice after oral administered dose of 100 mg/kg. Format: functional. The method, boiled down: (§1)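 Female BDF1 mice, 17-23 g, five per group, inoculated intraperitoneally with 10^6 P-388 cells. Oral dosing once daily for 9 days, beginning 1 day after implantation. Activity is % T/C, the median survival time of treated mice relative to controls.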

Assay [2] concerns Mus musculus. Kind of assay: In vivo antitumor activity against P-388 Leukemia cell line in female BDF1 mice after oral administered dose of 200 mg/kg. The assay is classed as functional. The essentials:
as §1

The subject of assay [3] is Mus musculus. Kind of assay: In vivo antitumor activity against P-388 Leukemia cell line in female BDF1 mice after oral administered dose of 25 mg/kg. Format: functional. The essentials:
as §1

The subject of assay [4] is Mus musculus. In words: In vivo antitumor activity against P-388 Leukemia cell line in female BDF1 mice after oral administered dose of 50 mg/kg. The assay is classed as functional. The method, boiled down: as §1
Assay [5] deals with Mus musculus. Kind of assay: In vivo antitumor activity against MH 134 cell line in female […] mice after oral administered dose of 150 mg/kg. Format: functional.
The test system of assay [6] is Mus musculus. In words: In vivo antitumor activity against MH 134 cell line in female […] mice after oral administered dose of 200 mg/kg. Format: functional.
The subject of assay [7] is Mus musculus. Kind of assay: In vivo antitumor activity against MH 134 cell line in female […] mice after oral administered dose of 25 mg/kg. Format: functional.
Assay [8] deals with Mus musculus. Kind of assay: In vivo antitumor activity against MH 134 cell line in female […] mice after oral administered dose of 50 mg/kg. Format: functional.
The test system of assay [9] is Mus musculus. Kind of assay: In vivo antitumor activity against Meth A cell line in female […] mice after oral administered dose of 150 mg/kg. The assay is classed as functional.
Assay [10] has as its system Mus musculus. In words: In vivo antitumor activity against Meth A cell line in female […] mice after oral administered dose of 200 mg/kg. The assay is classed as functional.
Assay [11] relates to Mus musculus. In words: In vivo antitumor activity against Meth A cell line in female BALB/c mice after oral administered dose of 50 mg/kg.
Assay [12] relates to Mus musculus. Kind of assay: In vivo antitumor activity against Meth A cell line in female BALB/c mice after oral administered dose of 200 mg/kg; death.

Take `O=C1OC(n2cc(F)c(=O)n(C3OC(=O)c4ccccc43)c2=O)c2ccccc21` (stereo not drawn): the T/C in [1] is recorded as 102%; in assay [2], 102%; in assay [3] it was 97%; in assay [4] it was 104%.
Consider `O=C1OC(n2c(=O)[nH]cc(F)c2=O)c2ccccc21` (stereo not drawn), for which the T/C in [5] is 37%; in assay [6] it was 17%; in assay [7] it was 77%; in [8] it was 45%; in assay [9], 19%; in [10] it was 7% and 19%. Also, the T/C was determined as 120% in assay [1]; 102% in assay [2]; 111% in [3]; 104% in assay [4]; 37% in assay [11].
`O=C1OC(n2c(=O)c(F)cn(C3CCCO3)c2=O)c2ccccc21` (stereo not drawn): the T/C in [1] is 115%; in assay [2] it was 111%; in [3], 104%; in assay [4], 109%.
Take `O=C1OC(n2cc(F)c(=O)[nH]c2=O)c2ccccc21` (stereo not drawn): the T/C in assay [5] was found to be 22%; in assay [6], 8%; in assay [7] it was 50%; in assay [8], 34%; in assay [9], 7%; in assay [1], 129%. Moreover, the T/C in assay [2] is 124%; in assay [3], 118%; in [4], 116%; in assay [11], 26%; in [12] it was “death”.
With `Cc1ccccc1C(=O)n1c(=O)c(F)cn(C2OC(=O)c3ccccc32)c1=O` (stereo not drawn), the T/C came out at 102% in [1], 109% in assay [2], 113% in [3] and 99% in [4].
For the molecule `CC(=O)n1cc(F)c(=O)n(C2OC(=O)c3ccccc32)c1=O` (stereo not drawn), the T/C is given as 104% in assay [1], 111% in assay [2], 106% in assay [3] and 97% in [4].
Take `O=c1[nH]c(=O)n(C2CCCO2)cc1F` (stereo not drawn) [TEGAFUR]: the T/C stood at 50% in [5]; 32% in assay [6]; 100% in assay [7]; 64% in assay [8]; 23% in [9]; 136% in assay [1]. The T/C is given as 106% in assay [2], 115% in [3], 104% in assay [4] and “death” in assay [12].
